We go through 19 compounds from ChEMBL document CHEMBL1135143, “Discovery and evaluation of N-(triazin-1,3,5-yl) phenylalanine derivatives as VLA-4 integrin antagonists” (Bioorg Med Chem Lett, 2002).

The target in data set [1] is T1, Integrin alpha-4/beta-1 (Homo sapiens, UniProt P05556+P13612). Description: Inhibition of VLA-4 expressed in Jurkat cell line, in a cell-based adhesion assay. Put shortly: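 VLA-4-expressing Jurkat cells incubated 30 min at 37 °C with test compound on plates carrying human two-domain VCAM-1-Fc captured by anti-human Fc; after washing, adherent cells stained with Rose Bengal.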
T1 sequence (P05556 whole entry): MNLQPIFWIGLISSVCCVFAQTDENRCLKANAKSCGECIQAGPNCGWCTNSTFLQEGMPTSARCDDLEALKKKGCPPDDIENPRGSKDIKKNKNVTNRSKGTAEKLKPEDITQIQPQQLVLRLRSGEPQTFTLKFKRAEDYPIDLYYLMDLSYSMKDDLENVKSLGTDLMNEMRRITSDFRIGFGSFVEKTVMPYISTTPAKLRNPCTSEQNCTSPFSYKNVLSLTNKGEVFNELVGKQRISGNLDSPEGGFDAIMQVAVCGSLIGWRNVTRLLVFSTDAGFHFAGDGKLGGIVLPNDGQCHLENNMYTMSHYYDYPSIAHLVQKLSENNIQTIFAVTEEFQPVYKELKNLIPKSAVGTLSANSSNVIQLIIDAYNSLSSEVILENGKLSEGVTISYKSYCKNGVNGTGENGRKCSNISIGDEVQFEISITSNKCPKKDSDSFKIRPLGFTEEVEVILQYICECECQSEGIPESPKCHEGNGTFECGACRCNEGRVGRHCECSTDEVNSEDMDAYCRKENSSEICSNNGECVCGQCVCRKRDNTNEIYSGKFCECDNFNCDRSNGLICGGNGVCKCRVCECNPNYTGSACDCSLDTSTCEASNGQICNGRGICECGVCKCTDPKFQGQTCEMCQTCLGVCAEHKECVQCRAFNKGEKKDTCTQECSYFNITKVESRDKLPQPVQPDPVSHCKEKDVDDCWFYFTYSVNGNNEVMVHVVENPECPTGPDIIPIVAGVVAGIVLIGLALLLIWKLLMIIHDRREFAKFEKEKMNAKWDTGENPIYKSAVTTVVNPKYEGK
T1 sequence (P13612 whole entry): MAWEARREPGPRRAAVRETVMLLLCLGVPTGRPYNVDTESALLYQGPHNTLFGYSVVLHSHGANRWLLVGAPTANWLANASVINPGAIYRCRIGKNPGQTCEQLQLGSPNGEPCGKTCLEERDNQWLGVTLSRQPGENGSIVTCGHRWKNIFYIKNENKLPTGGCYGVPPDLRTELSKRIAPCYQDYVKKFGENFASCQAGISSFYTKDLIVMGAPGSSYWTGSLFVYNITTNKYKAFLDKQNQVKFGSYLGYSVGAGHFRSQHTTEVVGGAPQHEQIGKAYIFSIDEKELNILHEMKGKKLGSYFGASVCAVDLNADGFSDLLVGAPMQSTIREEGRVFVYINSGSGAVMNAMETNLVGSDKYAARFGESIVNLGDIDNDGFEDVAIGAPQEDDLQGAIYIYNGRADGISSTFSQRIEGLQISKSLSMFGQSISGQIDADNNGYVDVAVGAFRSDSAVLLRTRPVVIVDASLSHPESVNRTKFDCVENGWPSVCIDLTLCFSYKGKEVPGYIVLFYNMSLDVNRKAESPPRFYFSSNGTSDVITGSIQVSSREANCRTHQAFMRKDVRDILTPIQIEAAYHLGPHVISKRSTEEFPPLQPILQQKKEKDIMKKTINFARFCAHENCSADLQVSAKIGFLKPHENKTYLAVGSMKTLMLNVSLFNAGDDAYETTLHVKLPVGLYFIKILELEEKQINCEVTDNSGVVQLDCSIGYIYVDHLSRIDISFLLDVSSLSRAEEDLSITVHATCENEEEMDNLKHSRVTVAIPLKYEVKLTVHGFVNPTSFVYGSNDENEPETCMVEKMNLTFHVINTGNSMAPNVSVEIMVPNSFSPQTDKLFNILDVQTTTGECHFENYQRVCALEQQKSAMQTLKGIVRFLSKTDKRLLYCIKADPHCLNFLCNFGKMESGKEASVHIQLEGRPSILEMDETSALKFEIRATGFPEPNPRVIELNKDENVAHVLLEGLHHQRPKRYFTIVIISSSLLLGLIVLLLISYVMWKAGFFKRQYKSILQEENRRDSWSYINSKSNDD

For data set [2], the target named is T1, Integrin alpha-4/beta-1. Description: Inhibition of VLA-4 from HL60 lysate in a protein-based ligand binding assay. Put shortly:
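Compounds titrated into two-domain VCAM-Fc-Ig solution, then added to VLA-4-coated wells; TBS, 1% BSA, 1 mM MnCl2, 0.1% Tween, 2 h room temperature. After washing, bound VCAM detected with peroxidase-coupled anti-human Fc.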

Data set [3] in a line: Compound was evaluated for rate of clearance by using IPRL (Isolated Perfused Rat Liver). It counts as ADME.

For the compound `COc1nc(N[C@@H](Cc2ccc(NC(=O)c3c(Cl)cncc3Cl)cc2)C(=O)O)nc(N2CCOCC2)n1`, the IC50 at Integrin alpha-4/beta-1 [1] came to 510 nM; on Integrin alpha-4/beta-1 [2] it was 14 nM.

The compound `COc1nc(N[C@@H](Cc2ccc(NC(=O)c3c(Cl)cncc3Cl)cc2)C(=O)O)nc(Oc2ccccc2)n1` showed a k el in data set [3] of 0.000167 s⁻¹. Further, the figures for the IC50 on Integrin alpha-4/beta-1 [1] and on Integrin alpha-4/beta-1 [2] were 320 nM and 30 nM, respectively.

In data set [3], `COc1nc(N[C@@H](Cc2ccc(NC(=O)c3c(Cl)cncc3Cl)cc2)C(=O)O)nc(N2CCNCC2)n1` showed a k el of 0.000583 s⁻¹. Further, the concentration for half-maximal inhibition (IC50) against Integrin alpha-4/beta-1 [1] turned out to be 1000 nM; on Integrin alpha-4/beta-1 [2], 25 nM.

In the case of `COc1nc(NCCO)nc(N[C@@H](Cc2ccc(NC(=O)c3c(Cl)cncc3Cl)cc2)C(=O)O)n1`, in data set [3], the k el is 0.0005 s⁻¹. The values for the IC50 against Integrin alpha-4/beta-1 [1] and at Integrin alpha-4/beta-1 [2] were 320 nM and 7 nM, respectively.

Take `COc1nc(N[C@@H](Cc2ccc(NC(=O)c3c(F)cccc3C(F)(F)F)cc2)C(=O)O)nc(OC)n1`: the k el in data set [3] was 0.000167 s⁻¹. The IC50 at Integrin alpha-4/beta-1 [1] turned out to be 4600 nM; at Integrin alpha-4/beta-1 [2], 50 nM.

Regarding `COc1nc(N[C@@H](Cc2ccc(N(C)C(=O)c3c(Cl)cncc3Cl)cc2)C(=O)O)nc(OC)n1`, the IC50 at Integrin alpha-4/beta-1 [2] is 5500 nM.

`O=C(Nc1ccc(C[C@H](Nc2ccc([N+](=O)[O-])cn2)C(=O)O)cc1)c1c(Cl)cncc1Cl` showed a k el in data set [3] of 0.000278 s⁻¹.

In the case of `CCCOc1nc(N[C@@H](Cc2ccc(NC(=O)c3c(Cl)cncc3Cl)cc2)C(=O)O)nc(OC)n1`, the k el in data set [3] was 0.000639 s⁻¹. Also, the results for the 50% inhibitory concentration (IC50) against Integrin alpha-4/beta-1 [1] and at Integrin alpha-4/beta-1 [2] were 300 nM and 45 nM, respectively.

In data set [3], `COc1nc(N[C@@H](Cc2ccc(OCc3c(Cl)cccc3Cl)cc2)C(=O)O)nc(OC)n1` gave a k el of 0.000611 s⁻¹. This compound returned a half-maximal inhibitory concentration (IC50) on Integrin alpha-4/beta-1 [2] of 1500 nM.

In data set [3], `COc1nc(N[C@@H](Cc2ccc(NC(=O)c3c(Cl)cccc3Cl)cc2)C(=O)O)nc(OC)n1` had a k el of 0.000194 s⁻¹. In addition, the IC50 at Integrin alpha-4/beta-1 [1] was found to be 4000 nM; at Integrin alpha-4/beta-1 [2] it was 30 nM.

In data set [3], `O=C(Nc1ccc(C[C@H](Nc2cc(Cl)ncn2)C(=O)O)cc1)c1c(Cl)cncc1Cl` had a k el of 0.000583 s⁻¹.

On to `O=C(Nc1ccc(C[C@H](NC(=O)c2c(Cl)cncc2Cl)C(=O)O)cc1)c1c(Cl)cncc1Cl`, for which the k el in data set [3] was 0.00108 s⁻¹. The values for the IC50 against Integrin alpha-4/beta-1 [1] and on Integrin alpha-4/beta-1 [2] were 0.5 nM and 0.9 nM, respectively.

`CCN(CC)c1nc(N[C@@H](Cc2ccc(NC(=O)c3c(Cl)cncc3Cl)cc2)C(=O)O)nc(OC)n1`: the IC50 on Integrin alpha-4/beta-1 [1] was 1620 nM; on Integrin alpha-4/beta-1 [2] it was 70 nM.

In turn, `COc1nc(N[C@@H](Cc2ccc(NC(=O)c3c(Cl)cncc3Cl)cc2)C(=O)O)nc(OC)n1` showed a k el in data set [3] of 0.000306 s⁻¹. The results for the IC50 against Integrin alpha-4/beta-1 [1] and on Integrin alpha-4/beta-1 [2] were 900 nM and 8 nM, respectively.

On to `COc1nc(N[C@@H](Cc2ccc(NC(=O)c3c(Cl)cncc3Cl)cc2)C(=O)O)nc(N(C)C)n1`, for which, in data set [3], the k el was 0.000306 s⁻¹. The IC50 was determined as 590 nM against Integrin alpha-4/beta-1 [1] and 16 nM at Integrin alpha-4/beta-1 [2].

As to `CC(=O)N1CSC[C@@H]1C(=O)N[C@@H](Cc1ccc(NC(=O)c2c(Cl)cncc2Cl)cc1)C(=O)O`, the k el in data set [3] was 0.00103 s⁻¹. For the same compound, the IC50 came to 0.5 nM against Integrin alpha-4/beta-1 [1] and 0.6 nM at Integrin alpha-4/beta-1 [2].

Compound `CCCOc1nc(N[C@@H](Cc2ccc(NC(=O)c3c(Cl)cncc3Cl)cc2)C(=O)O)nc(OCCC)n1` showed a k el in data set [3] of 5.56e-05 s⁻¹. Further, the values for the concentration for half-maximal inhibition (IC50) against Integrin alpha-4/beta-1 [1] and at Integrin alpha-4/beta-1 [2] were 740 nM and 50 nM, respectively.

On to `COc1nc(N[C@@H](Cc2ccc(NC(=O)c3c(Cl)cncc3Cl)cc2)C(=O)O)nc(N2CCC(C(=O)O)CC2)n1`, for which the k el in data set [3] was 0.000583 s⁻¹. The IC50 was determined as 240 nM on Integrin alpha-4/beta-1 [1] and 6 nM on Integrin alpha-4/beta-1 [2].

As to `CCCNc1nc(N[C@@H](Cc2ccc(NC(=O)c3c(Cl)cncc3Cl)cc2)C(=O)O)nc(OC)n1`, the k el in data set [3] is 0.000667 s⁻¹. For the same compound, the IC50 on Integrin alpha-4/beta-1 [1] is 740 nM; at Integrin alpha-4/beta-1 [2], 25 nM.

In general, IC50 refers to the concentration at which inhibition is half-maximal.
